# Laboratory results taken from ChEMBL document CHEMBL4002644, “Discovery of GBT440, an Orally Bioavailable R-State Stabilizer of Sickle Cell Hemoglobin” (ACS Med Chem Lett, 2017).
# Activity calls are given as the source filed them. No cut-off for these calls is given here.
# Assays:
# [1] = test system: Hemoglobin HbA (Homo sapiens), P69905+P68871 [E7V]; assay: (§1) Induction of R-state stabilization of Hb betaGlu6Val mutant in sickle disease patient purified HbS/HbA mixture assessed as change from baseline of partial pressure of O2 at which HbS is 50% saturated with O2 at 30 uM preincubated for 45 mins followed by oxygenation for 10 mins and subsequent deoxygenation by hemoximetry relative to control
# In short: (§2)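 Oxygen equilibrium curves were run on a Hemox Analyzer using Hb purified from sickle disease blood (an HbA/HbS mixture) at 25 μM. Compound was tested at 30 μM, or at 500 μM where noted. The read-out was the % change from baseline in the pO2 at which HbS is 50% saturated (Δp50).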
# [2] = test system: Hemoglobin HbA (Homo sapiens), P69905+P68871 [E7V]; assay: Induction of R-state stabilization of Hb betaGlu6Val mutant in sickle cell disease transfused human whole blood assessed as change from baseline of partial pressure of O2 at which HbS is 50% saturated with O2 at 1 mM preincubated for 45 mins followed by 20 mins oxygenation/deoxygenation cycle by hemoximetry relative to control
# In short: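 Whole blood from transfused SCD subjects, at 20% hematocrit (Hb 1 mM), was run with compound at 1 mM. Oxygen equilibrium curves were measured by hemoximetry. The value is the % change from baseline in the pO2 giving 50% O2 saturation (Δp50).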
# Homo sapiens = species on record: Homo sapiens; assay: Induction of R-state stabilization of sickle cell Hb betaGlu6Val mutant purified from sickle cell patient assessed as inhibition of KH2PO4-induced polymerization by measuring change from baseline of delay time for onset of polymerization at 75 uM preincubated for 1 hr followed by deoxygenation for …; parameters: scale not given: the % may be the effect or the level left
# Blood = assay: Half life in Sprague-Dawley rat blood at 7.2 to 120 mg/kg, po by LC-MS/MS analysis; assay type: ADME, organism-based; conditions: in vivo
# Rattus norvegicus = assay: Dose normalized AUC (0 to infinity) in Sprague-Dawley rat at 7.2 to 120 mg/kg, po by LC-MS/MS analysis; assay type: ADME, organism-based; conditions: in vivo
# In short: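 Rat oral PK: AUC(0–∞) divided by the oral dose, expressed as (ng·h/mL)/(mg/kg).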
# [3] = Ratio of drug level in Sprague-Dawley rat RBC to plasma at 7.2 to 120 mg/kg, po by LC-MS/MS analysis; assay type: ADME, organism-based; conditions: red blood cells (RBC) / plasma
# [4] = Oral bioavailability in Sprague-Dawley rat at 7.2 to 120 mg/kg by LC-MS/MS analysis; assay type: ADME, organism-based; conditions: in vivo
# [5] = Oral bioavailability in dog; assay type: ADME, organism-based, Canis lupus familiaris; conditions: in vivo
# [6] = Oral bioavailability in monkey; assay type: ADME, organism-based, Macaca mulatta; conditions: rhesus monkey, in vivo
# [7] = Half life in Sprague-Dawley rat plasma at 7.2 to 120 mg/kg, po by LC-MS/MS analysis; assay type: ADME, organism-based
# [8] = Half life in dog blood; assay type: ADME, tissue-based, Canis lupus familiaris
# [9] = Half life in dog plasma; assay type: ADME, cell-free, Canis lupus familiaris
# [10] = Half life in monkey blood; assay type: ADME, tissue-based, Macaca mulatta; conditions: rhesus monkey
# [11] = Half life in monkey plasma; assay type: ADME, cell-free, Macaca mulatta; conditions: rhesus monkey
# Cytochrome P450 1A2 = biological target: T1, Cytochrome P450 1A2 (Homo sapiens, UniProt P05177); assay: Inhibition of CYP1A2 in human liver microsomes using phenacetin as substrate after 5 to 15 mins; assay type: ADME
# T1 sequence (P05177 whole entry): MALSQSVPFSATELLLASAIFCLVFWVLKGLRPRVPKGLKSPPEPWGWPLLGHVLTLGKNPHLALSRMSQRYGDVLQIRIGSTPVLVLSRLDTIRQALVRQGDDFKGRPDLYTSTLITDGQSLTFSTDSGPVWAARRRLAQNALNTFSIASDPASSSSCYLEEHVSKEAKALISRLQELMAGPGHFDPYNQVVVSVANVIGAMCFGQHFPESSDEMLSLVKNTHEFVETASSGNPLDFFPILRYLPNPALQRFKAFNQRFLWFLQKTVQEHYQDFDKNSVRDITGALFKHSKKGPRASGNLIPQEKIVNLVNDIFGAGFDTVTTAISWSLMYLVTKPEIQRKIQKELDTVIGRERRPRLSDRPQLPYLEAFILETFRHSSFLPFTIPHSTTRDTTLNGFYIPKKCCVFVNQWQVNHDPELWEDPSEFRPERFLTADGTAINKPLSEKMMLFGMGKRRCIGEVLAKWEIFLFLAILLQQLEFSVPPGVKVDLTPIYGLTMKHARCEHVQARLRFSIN
# In short: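 Pooled human liver microsomes incubated with phenacetin as the CYP1A2-specific probe substrate across a range of test-compound concentrations. IC50 derived from inhibition of probe metabolism.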
# Cytochrome P450 2C8 = biological target: T2, Cytochrome P450 2C8 (Homo sapiens, UniProt P10632); assay: Inhibition of CYP2C8 in human liver microsomes using paclitaxel as substrate after 5 to 15 mins; assay type: ADME
# T2 sequence (P10632 whole entry): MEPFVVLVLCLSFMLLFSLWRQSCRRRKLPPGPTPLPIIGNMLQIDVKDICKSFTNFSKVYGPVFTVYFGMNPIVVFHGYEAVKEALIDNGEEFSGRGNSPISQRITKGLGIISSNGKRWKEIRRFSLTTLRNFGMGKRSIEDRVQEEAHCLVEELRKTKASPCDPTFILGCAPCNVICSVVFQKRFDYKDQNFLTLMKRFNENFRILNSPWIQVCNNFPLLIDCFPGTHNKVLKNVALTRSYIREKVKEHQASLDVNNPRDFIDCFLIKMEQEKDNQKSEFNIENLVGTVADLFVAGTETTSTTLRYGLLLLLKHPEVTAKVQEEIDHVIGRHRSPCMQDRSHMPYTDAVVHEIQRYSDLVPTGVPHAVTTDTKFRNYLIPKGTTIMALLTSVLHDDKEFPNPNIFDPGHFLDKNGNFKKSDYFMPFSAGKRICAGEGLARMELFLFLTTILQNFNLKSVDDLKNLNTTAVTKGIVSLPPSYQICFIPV
# Cytochrome P450 2C9 = Cytochrome P450 2C9 (Homo sapiens, UniProt P11712); assay: Inhibition of CYP2C9 in human liver microsomes using tolbutamide as substrate after 5 to 15 mins
# Chain of Cytochrome P450 2C9 (P11712 whole entry): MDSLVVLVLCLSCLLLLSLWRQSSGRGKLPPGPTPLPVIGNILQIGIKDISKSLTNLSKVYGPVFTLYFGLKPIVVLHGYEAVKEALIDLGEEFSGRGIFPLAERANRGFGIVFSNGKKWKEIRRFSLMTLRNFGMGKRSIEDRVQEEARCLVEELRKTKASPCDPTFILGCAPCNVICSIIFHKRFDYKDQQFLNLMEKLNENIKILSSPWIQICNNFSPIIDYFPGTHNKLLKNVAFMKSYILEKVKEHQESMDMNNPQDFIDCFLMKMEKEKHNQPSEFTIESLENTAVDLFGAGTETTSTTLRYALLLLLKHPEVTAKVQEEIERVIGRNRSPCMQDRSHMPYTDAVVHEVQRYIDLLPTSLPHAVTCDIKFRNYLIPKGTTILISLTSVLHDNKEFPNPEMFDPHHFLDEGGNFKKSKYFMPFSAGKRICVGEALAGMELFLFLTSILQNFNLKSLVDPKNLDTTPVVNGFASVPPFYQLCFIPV
# Cytochrome P450 2C19 [12] = biological target: T3, Cytochrome P450 2C19 (Homo sapiens, UniProt P33261); assay: Inhibition of CYP2C19 in human liver microsomes using S-Mephentoin as substrate after 5 to 15 mins; assay type: ADME
# T3 sequence (P33261 whole entry): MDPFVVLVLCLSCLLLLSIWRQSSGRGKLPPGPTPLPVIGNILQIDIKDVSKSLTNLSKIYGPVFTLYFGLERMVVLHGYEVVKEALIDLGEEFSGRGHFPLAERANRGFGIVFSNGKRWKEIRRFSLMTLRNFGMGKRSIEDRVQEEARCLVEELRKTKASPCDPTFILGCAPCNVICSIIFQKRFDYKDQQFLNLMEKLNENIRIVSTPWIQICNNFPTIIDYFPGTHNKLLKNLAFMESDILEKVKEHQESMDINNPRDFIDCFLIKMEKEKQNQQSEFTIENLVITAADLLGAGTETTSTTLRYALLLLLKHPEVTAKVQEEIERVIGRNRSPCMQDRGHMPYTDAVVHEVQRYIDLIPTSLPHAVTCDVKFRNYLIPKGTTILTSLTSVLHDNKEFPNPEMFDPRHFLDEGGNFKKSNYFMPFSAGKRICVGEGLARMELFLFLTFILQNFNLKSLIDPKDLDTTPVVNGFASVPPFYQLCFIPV
# In short: (§3)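 Pooled human liver microsomes were incubated with isozyme-specific probe substrates: S-mephenytoin for CYP2C19 and bufuralol for CYP2D6.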
# Cytochrome P450 2D6 = Cytochrome P450 2D6 (Homo sapiens, UniProt P10635); assay: Inhibition of CYP2D6 in human liver microsomes using bufuralol as substrate after 5 to 15 mins; assay type: ADME; in short: as §3
# Chain of Cytochrome P450 2D6 (P10635 whole entry): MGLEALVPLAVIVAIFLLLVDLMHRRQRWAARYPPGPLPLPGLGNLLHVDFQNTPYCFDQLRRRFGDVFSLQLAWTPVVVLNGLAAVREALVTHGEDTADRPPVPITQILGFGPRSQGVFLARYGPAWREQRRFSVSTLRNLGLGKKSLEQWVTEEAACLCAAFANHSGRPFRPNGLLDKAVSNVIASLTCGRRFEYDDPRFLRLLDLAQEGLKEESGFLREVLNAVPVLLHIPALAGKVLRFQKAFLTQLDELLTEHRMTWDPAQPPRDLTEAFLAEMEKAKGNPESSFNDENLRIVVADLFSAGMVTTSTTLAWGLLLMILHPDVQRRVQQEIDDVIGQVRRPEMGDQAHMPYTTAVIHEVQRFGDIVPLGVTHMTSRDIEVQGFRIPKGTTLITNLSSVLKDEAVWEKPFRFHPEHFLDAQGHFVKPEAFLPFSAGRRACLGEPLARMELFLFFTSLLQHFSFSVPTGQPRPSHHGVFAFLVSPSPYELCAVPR
# Cytochrome P450 3A4 [13] = biological target: T4, Cytochrome P450 3A4 (Homo sapiens, UniProt P08684); assay: Inhibition of CYP3A4 using in human liver microsomes using midazolam as substrate after 5 to 15 mins; assay type: ADME
# T4 sequence (P08684 whole entry): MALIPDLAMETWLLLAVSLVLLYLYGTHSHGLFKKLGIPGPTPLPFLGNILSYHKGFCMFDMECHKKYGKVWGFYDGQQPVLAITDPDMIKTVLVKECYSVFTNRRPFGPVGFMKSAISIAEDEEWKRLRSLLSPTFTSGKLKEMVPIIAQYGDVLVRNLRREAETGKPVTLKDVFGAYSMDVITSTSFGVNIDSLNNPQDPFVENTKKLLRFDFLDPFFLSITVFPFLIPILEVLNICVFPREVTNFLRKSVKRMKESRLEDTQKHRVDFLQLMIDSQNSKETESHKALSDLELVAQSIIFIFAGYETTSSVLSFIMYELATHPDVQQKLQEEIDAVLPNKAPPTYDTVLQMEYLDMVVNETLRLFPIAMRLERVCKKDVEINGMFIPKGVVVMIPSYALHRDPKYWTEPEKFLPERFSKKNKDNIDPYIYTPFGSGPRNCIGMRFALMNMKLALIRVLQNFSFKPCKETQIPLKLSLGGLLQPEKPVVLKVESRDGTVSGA
# In short: (§4)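 CYP3A4 inhibition was measured in pooled human liver microsomes using an isozyme-specific probe substrate: midazolam for line 1 and testosterone for line 2.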
# Cytochrome P450 3A4 [14] = biological target: T4, Cytochrome P450 3A4; assay: Inhibition of CYP3A4 using in human liver microsomes using testosterone as substrate after 5 to 15 mins; assay type: ADME; in short: as §4
# [15] = test system: Hemoglobin HbA (Homo sapiens), P69905+P68871 [E7V]; assay: as §1, with “500” for “30”; in short: as §2
# Cytochrome P450 2C19 [16] = biological target: T3, Cytochrome P450 2C19; assay: Time dependent inhibition of CYP2C19 in human liver microsomes using S-Mephentoin as substrate; assay type: ADME
# Cytochrome P450 3A4 [17] = biological target: T4, Cytochrome P450 3A4; assay: Time dependent inhibition of CYP3A4 using in human liver microsomes using midazolam as substrate; assay type: ADME
# Cytochrome P450 3A4 [18] = biological target: T4, Cytochrome P450 3A4; assay: Time dependent inhibition of CYP3A4 using in human liver microsomes using testosterone as substrate; assay type: ADME
# [19] = test system: Hemoglobin HbA (Homo sapiens), P69905+P68871 [E7V]; assay: as §1, with “100” for “30”, “20” for “oxygenation for 10”, “oxygenation/deoxygenation cycle” for “and subsequent deoxygenation”
smiles,measurement,setting,value
COc1cc(C=O)c(OCc2cc(-c3cn[nH]c3)cn3ccnc23)cn1,Activity,[1],28.2%
COc1cc(C=O)c(OCc2ccc3ccncc3c2)cn1,Activity,[1],13.7%
COc1cc(C=O)c(OCc2cccnc2-c2[nH]ncc2C)cn1,Activity,[1],51.7%
same,Activity,[2],43.1%
same,Activity,Homo sapiens,64.5%
COc1cc(C=O)c(OCc2cncc(-c3ccn[nH]3)c2)cn1,Activity,[1],9%
CC(C)n1nccc1-c1ncccc1COc1ccccc1C=O,Activity,[2],80.6%
same,Activity,Homo sapiens,136%
same,t1/2,Blood,2.1 h
same,AUC/dose,Rattus norvegicus,1059 ng·h/mL/mg/kg
COc1cc(C=O)c(OCc2cccnc2-c2ccn[nH]2)cn1,Activity,[1],40.2%
same,Activity,[2],19.2%
CC(C)n1nccc1-c1ncccc1COc1cncc(O)c1C=O,Activity,[1],70.5%
same,Activity,[2],72.5%
same,Activity,Homo sapiens,167%
same,t1/2,Blood,8.1 h
same,AUC/dose,Rattus norvegicus,10887 ng·h/mL/mg/kg
COc1cc(C=O)c(OCc2cccnc2-c2ccnn2C(C)C)cn1,Activity,[1],66.2%
same,Activity,[2],66.9%
same,Activity,Homo sapiens,115%
same,t1/2,Blood,2.7 h
same,Kp,[3],38
same,AUC/dose,Rattus norvegicus,20.6 ng·h/mL/mg/kg
COc1cncc(OCc2cccnc2-c2ccnn2C(C)C)c1C=O,Activity,[1],54.5%
same,Activity,[2],55%
same,Activity,Homo sapiens,131%
same,t1/2,Blood,2.5 h
same,AUC/dose,Rattus norvegicus,36.4 ng·h/mL/mg/kg
COc1cc(C=O)c(OCc2cncc(-c3nnn[nH]3)c2)cn1,Activity,[1],21.9%
COc1cc(C=O)c(OCc2cccc3c2cnn3C)cn1,Activity,[1],32.7%
COc1cc(C=O)c(OCc2cc(-c3nn[nH]n3)cn3ccnc23)cn1,Activity,[1],21.1%
COc1cc(C=O)c(OCc2cccn3ccnc23)cn1,Activity,[1],44.4%
CC(C)n1nccc1-c1ncccc1COc1cccc(F)c1C=O,Activity,[1],67.8%
same,Activity,[2],72.8%
same,Activity,Homo sapiens,104%
same,t1/2,Blood,2.7 h
same,AUC/dose,Rattus norvegicus,438 ng·h/mL/mg/kg
CC(C)n1nccc1-c1ncccc1COc1cccc(O)c1C=O [VOXELOTOR],Activity,[1],72.1%
same,Activity,[2],79.8%
same,Activity,Homo sapiens,206%
same,t1/2,Blood,19.1 h
same,bioavailability,[4],60%
same,bioavailability,[5],37%
same,bioavailability,[6],36%
same,half-life,[7],20 h
same,half-life,[8],20 h
same,half-life,[9],20 h
same,half-life,[10],20 h
same,half-life,[11],20 h
same,Kp,[3],150
same,IC50,Cytochrome P450 1A2,58.6 µM
same,IC50,Cytochrome P450 2C8,7.9 µM
same,IC50,Cytochrome P450 2C9,8.5 µM
same,IC50,Cytochrome P450 2C19 [12],20 µM
same,IC50,Cytochrome P450 2D6,148 µM
same,IC50,Cytochrome P450 3A4 [13],81.9 µM
same,IC50,Cytochrome P450 3A4 [14],12.5 µM
same,Activity,[15],2.6%
same,TDI,Cytochrome P450 2C19 [16],Not Active
same,AUC/dose,Rattus norvegicus,326806 ng·h/mL/mg/kg
same,TDI,Cytochrome P450 3A4 [17],Not Active
same,TDI,Cytochrome P450 3A4 [18],Not Active
COc1cc(C=O)c(OCc2cc(Br)cn3ccnc23)cn1,Activity,[1],11.7%
COc1cc(C=O)c(OCc2cccn3c(C)nnc23)cn1,Activity,[1],42.2%
COc1cc(C=O)c(OCc2cccc3ocnc23)cn1,Activity,[1],37%
COc1cc(C=O)c(OCc2cccc3ncccc23)cn1,Activity,[1],36%
COc1cc(C=O)c(OCc2cccn3cncc23)cn1,Activity,[1],37.9%
COc1ccc(OCc2cccnc2)c(C=O)c1,Activity,[1],34%
same,Activity,[19],Active
